Results gathered from unrelated publications.
Protocols differ between the studies behind these lines. pIC50: −log10 of the molar value.
MMP13: Collagenase 3 (MMP13, Homo sapiens, UniProt P45452)
LNPEP: Leucyl-cystinyl aminopeptidase (LNPEP, Homo sapiens, UniProt Q9UIQ6)
Cruzipain: Cruzipain (Trypanosoma cruzi, UniProt P25779)
F12: Coagulation factor XII (F12, Homo sapiens, UniProt P00748)
SLCO1B1: Solute carrier organic anion transporter family member 1B1 (SLCO1B1, Homo sapiens, UniProt Q9Y6L6)
CHRM1: Muscarinic acetylcholine receptor M1 (CHRM1, Homo sapiens, UniProt P11229)
Papain: Papain (Carica papaya, UniProt P00784)
PBRM1 bromodomain: Protein polybromo-1, bromodomain (PBRM1, Homo sapiens, UniProt Q86U86)

Cc1noc(-c2cc3cc(-c4nc(C(=O)NCc5cccnc5)[nH]c4C)ccc3[nH]2)n1 gave a pIC50 of 9.19 (MMP13; enzyme activity, inhibitor, FRET).
The pIC50 of CCn1ncc2c1-c1cnc(N)c(c1)O[C@H](C)c1cc(F)ccc1-c1nn(C)nc1C2 is reported as 5.94 (Insulin receptor (INSR, Homo sapiens, UniProt P06213); enzyme activity, inhibitor, radiometric).
Cn1nc(C(=O)NCc2ccc(C(=O)O)cc2)cc1-c1ccc2[nH]c(-c3ccncn3)cc2c1 has a pIC50 of 9.09 (MMP13; enzyme activity, inhibitor, FRET).
O=S(=O)(Nc1cccc(-c2nnn[nH]2)c1)c1cc2ccccc2s1 gave a pIC50 of 5.23 (LNPEP; enzyme activity, inhibitor, fluorescence).
With O=C(CNC(=O)c1ccccc1)OC(C(=O)Nc1cc(C(F)(F)F)ccc1Cl)c1ccccc1 (stereo not shown) the pIC50 was 5.15 (Cruzipain; enzyme activity, inhibitor).
For CC[C@@H](C(=O)Nc1ccc(C(N)=O)c(F)c1)n1cc(OC)c(-c2cc(Cl)ccc2-n2cc(C(F)(F)F)nn2)cc1=O, the pIC50 was < 5.70 (F12; enzyme activity, inhibitor).
With O=C(COc1ccc(Cl)cc1)N1CCN(Cc2ccc3c(c2)OCO3)CC1 the pIC50 was 4.46 (SLCO1B1; transporter uptake, inhibitor, fluorescence; CHO; 30 min, pH 7.4).
Cn1cc(-c2cc3cc(-c4cc(C(=O)NCc5ccc(C(=O)O)cc5)nn4C)ccc3[nH]2)cn1 gave a pIC50 of 8.80 (MMP13; enzyme activity, inhibitor, FRET).
CO[C@H]1/C=C/O[C@@]2(C)Oc3c(C)c(O)c4c(O)c(c(/C=N/N5CCN(C)CC5)c(O)c4c3C2=O)NC(=O)/C(C)=C\C=C\[C@H](C)[C@H](O)[C@@H](C)[C@@H](O)[C@@H](C)[C@H](OC(C)=O)[C@@H]1C has a pIC50 of 5.89 (SLCO1B1; transporter uptake, inhibitor, fluorescence; CHO; 30 min, pH 7.4).
With CCn1c(-c2nc3ccc(C(=O)N4CCCC(N)C4)cc3n2C)cc2ccccc21 (stereo not shown) the pIC50 was < 4.80 (CHRM1; calcium signal, antagonist, fluorescence).
The pIC50 of CC(C)C[C@H](NC(=O)[C@H]1O[C@@H]1C(=O)O)C(=O)NCCCCN=C(N)N is reported as 9.82 (Papain; enzyme activity, inhibitor).
For Nc1ncc2c(n1)-c1c([nH]c3ccc(-c4ccc(F)cc4)cc13)CCC2, the pIC50 was 5.41 (Dual serine/threonine and tyrosine protein kinase (DSTYK, Homo sapiens, UniProt Q6XUX3); enzyme activity, inhibitor, radiometric).
C[N+]1(C)CCC(OC(=O)C(c2ccccc2)c2ccccc2)CC1 has a pIC50 of 8.28 (CHRM1; ligand displacement, radioligand).
Cc1ncsc1-c1ccc(CNC(=O)[C@@H]2C[C@@H](O)CN2C(=O)[C@@H](NC(=O)C2(F)CC2)C(C)(C)C)c(OCCOCCOCCN2CCN(c3cc(-c4ccccc4O)nnc3N)CC2)c1 gave a pIC50 of 5.82 (PBRM1 bromodomain; cell-free assay, TR-FRET).
O=S(=O)(Nc1cccc(-c2nnn[nH]2)c1)c1ccc(Br)cc1F has a pIC50 of 5.26 (LNPEP; enzyme activity, inhibitor, fluorescence).
The pIC50 of Cn1nc(C(=O)NCc2ccc(C(=O)O)cc2)cc1-c1ccc2[nH]c(-c3cccnc3)cc2c1 is reported as 8.24 (MMP13; enzyme activity, inhibitor, FRET).
The pIC50 of Cn1ccc2ccc(S(=O)(=O)Nc3cccc(-c4nnn[nH]4)c3)cc21 is reported as 4.90 (LNPEP; enzyme activity, inhibitor, fluorescence).
For CCOc1cc(CC(=O)N[C@@H](CC(C)C)c2ccccc2N2CCCCC2)ccc1C(=O)O, the pIC50 was 5.96 (SLCO1B1; transporter uptake, inhibitor, fluorescence; CHO; 30 min, pH 7.4).
With NC(=O)c1ccc[n+]([C@@H]2O[C@H](COP(=O)([O-])OP(=O)(O)OC[C@H]3O[C@@H](n4cnc5c(N)ncnc54)[C@H](O)[C@@H]3O)[C@@H](O)[C@H]2O)c1 the pIC50 was 3.42 (Protein mono-ADP-ribosyltransferase PARP8 (Homo sapiens, UniProt Q8N3A8); enzyme activity, inhibitor).
With CN(c1cccc(-c2nnn[nH]2)c1)S(=O)(=O)c1cc(Br)c(Cl)s1 the pIC50 was 4.93 (LNPEP; enzyme activity, inhibitor, fluorescence).
O=c1ccc2c(OCCCCOc3ccccc3)c3ccoc3c(O)c2o1 has a pIC50 of 6.80 (Potassium voltage-gated channel subfamily A member 3 (Kcna3, Mus musculus, UniProt P16390); ion current, inhibitor, patch clamp).
For CCCC[C@H](NC(=O)[C@H](C)c1c(C)[nH]c2ccc(O)cc12)c1ncc(-c2cc3ccccc3nc2OC)[nH]1, the pIC50 was 7.00 (Histone deacetylase 11 (HDAC11, Homo sapiens, UniProt Q96DB2); enzyme activity, inhibitor).
Nc1nc(N)c2nc(CNc3ccc(C(=O)NCCc4ccccc4)cc3)cnc2n1 gave a pIC50 of 4.95 (Cytochrome P450 3A4 (CYP3A4, Homo sapiens, UniProt P08684); enzyme activity, inhibitor, luciferase).
O=S(=O)(Nc1cccc(-c2nnn[nH]2)c1)c1cc(C(F)(F)F)cc(C(F)(F)F)c1 has a pIC50 of 5.39 (LNPEP; enzyme activity, inhibitor, fluorescence).
The pIC50 of COC(=O)c1nc(N)n(C(=O)c2ccc(C(C)(C)C)cc2)n1 is reported as ~6.96 (F12; enzyme activity, inhibitor, absorbance).
The pIC50 of O=S(=O)(Nc1cccc(-c2nnn[nH]2)c1)c1scc2ccccc12 is reported as 4.96 (LNPEP; enzyme activity, inhibitor, fluorescence).
For CC/C=C\C/C=C\C/C=C\C/C=C\C/C=C\CCCC(=O)O, the pIC50 was 4.41 (DNA polymerase delta catalytic subunit (POLD1, Homo sapiens, UniProt P28340); enzyme activity, inhibitor).
The pIC50 of Cc1noc(-c2cc3cc(-c4nc(C(=O)NCc5ccccn5)[nH]c4C)ccc3[nH]2)n1 is reported as 8.51 (MMP13; enzyme activity, inhibitor, FRET).
The pIC50 of COc1ccc(NC(=O)COC(=O)C(CC(C)C)N2C(=O)C3CC=CCC3C2=O)cc1Cl (stereo not shown) is reported as 6.05 (Cruzipain; enzyme activity, inhibitor, fluorescence).
CC(C)[C@H](CO)Nc1nc(Nc2cccc(Cl)c2)c2ncn(C(C)C)c2n1 has a pIC50 of < 5.00 (Serine/threonine-protein kinase PAK 4 (PAK4, Homo sapiens, UniProt O96013); enzyme activity, inhibitor; lysate).
For O=C(O[C@H]1[C@@H]2C=CO[C@@H](O[C@@H]3O[C@H](CO)[C@@H](O)[C@H](O)[C@H]3O)[C@@H]2[C@@]2(CO)O[C@@H]12)c1ccc(O)cc1, the pIC50 was 3.70 (SLCO1B1; transporter uptake, inhibitor, radiometric; HEK293; 10 min).
For CCOCc1nc(O)c(-c2nnc(Cc3ccc(Cl)cn3)o2)c(O)c1-c1c(OC)cccc1OC, the pIC50 was < 4.52 (5-hydroxytryptamine receptor 4 (HTR4, Homo sapiens, UniProt Q13639); ligand displacement, radioligand).
With Cc1ncc([N+](=O)[O-])n1CCO the pIC50 was < 4.00 (SLCO1B1; transporter uptake, inhibitor, fluorescence; CHO; 30 min, pH 7.4).
O=S(=O)(Nc1cccc(-c2nnn[nH]2)c1)c1c(F)cc(Br)cc1F has a pIC50 of 5.12 (LNPEP; enzyme activity, inhibitor, fluorescence).
With Cc1noc(-c2cc3cc(-c4nc(C(N)=O)[nH]c4C)ccc3[nH]2)n1 the pIC50 was 7.80 (MMP13; enzyme activity, inhibitor, FRET).
With CN1CCN(c2ccc(Nc3ncc4cc(C#N)c(=O)n(C5CCCC5)c4n3)cc2)CC1 the pIC50 was 5.41 (Calcium/calmodulin-dependent protein kinase type II subunit gamma (CAMK2G, Homo sapiens, UniProt Q13555); enzyme activity, inhibitor).
With c1ccc(/C(=N\Nc2nc3ccccc3s2)c2ccccn2)cc1 the pIC50 was 4.89 (E3 ubiquitin-protein ligase Mdm2 (MDM2, Homo sapiens, UniProt Q00987); protein-protein interaction, inhibitor).
With CCOC(=O)[C@H](CCc1ccccc1)N[C@@H](C)C(=O)N1[C@H](C(=O)O)C[C@@H]2CCC[C@@H]21 the pIC50 was 5.40 (SLCO1B1; transporter uptake, inhibitor, fluorescence; CHO; 30 min, pH 7.4).
Cc1ncsc1-c1ccc(CNC(=O)[C@@H]2C[C@@H](O)CN2C(=O)[C@@H](NC(=O)C2(F)CC2)C(C)(C)C)c(OCCOc2ccc(CN3CCN(c4cc(-c5ccccc5O)nnc4N)CC3)cc2)c1 has a pIC50 of 6.30 (PBRM1 bromodomain; cell-free assay, TR-FRET).
The pIC50 of CCOc1ccc(C[C@@H](N)C(=O)N[C@@H](Cc2ccccc2)C(=O)NC2CCN(C(=N)N)CC2)cc1 is reported as < 5.00 (Coagulation factor XII, trypsin-like site (F12, Homo sapiens, UniProt P00748); enzyme activity, inhibitor, fluorescence).
The pIC50 of O=C(COc1ccccc1Br)NCCc1nc2ccccc2[nH]1 is reported as 6.40 (Cruzipain; enzyme activity, inhibitor).
With O=C(N[C@@H](Cc1ccccc1)C(=O)c1noc(-c2ccccc2)n1)[C@H](Cc1ccccc1)NC(=O)N1CCOCC1 the pIC50 was 6.70 (Papain; enzyme activity, inhibitor; pH 6.5, with preincubation).
With Cc1ccc(C(C)C)c(O)c1 the pIC50 was 2.92 (gbr-2 (Haemonchus contortus, UniProt O46124); ion current, antagonist, two-electrode voltage clamp; oocytes).
With CC(C)c1cc(NC(=O)Nc2ccc(F)c(F)c2)n(-c2ccccc2)n1 the pIC50 was 5.39 (Kir3.1/Kir3.4 (Homo sapiens, UniProt P48544+P48549); enzyme activity in cells, inhibitor).
For CCC1CN(C(=O)NCC(F)(F)F)CC1c1nc(N)nc2[nH]ccc12 (stereo not shown), the pIC50 was 5.02 (Tyrosine-protein kinase JAK1 (JAK1, Homo sapiens, UniProt P23458); enzyme activity, inhibitor, ADP detection).
For O=S(=O)(Nc1cccc(-c2nnn[nH]2)c1)c1ccc(Cl)c(Cl)c1Cl, the pIC50 was 5.92 (LNPEP; enzyme activity, inhibitor, fluorescence).
